# From PMC6714607 (ACS Omega, 2019)
# Key:
# Assay type in all cases: cell-based
# U87MG glioblastoma cells [1] = experiment: Confocal colocalization with Lyso-Tracker Red and Hoechst; details: 0.5 μM, 3 h, 37 °C, Lyso-Tracker Red and Hoechst staining
# Summary of the method: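 U87MG cells were plated 12 h beforehand on glass chamber slides and grown to 70–80% confluence. They were given 0.5 μM FITC-labelled conjugate in fresh complete medium for 3 h at 37 °C under 5% CO2, then washed twice with PBS. Staining was 50 nM LysoTracker Red for 20–30 min at 37 °C, PBS washes, then 0.01 mM Hoechst for 15 min. Cells were fixed in 4% formaldehyde and imaged by confocal laser scanning microscopy.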
# U87MG cells = experiment: FACS analysis of FITC-labeled PNA conjugate uptake; details: 0.5 μM, 2 h
# Summary of the method: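 U87MG cells were seeded at 2.0×10^5 per well and left to adhere overnight. They were given 0.5 μM FITC-labelled conjugate in DMEM with 10% FCS for 2 h at 37 °C, either alone, with 10 mM NaN3 plus 10 mM 2-deoxy-D-glucose, or held at 4 °C. Cells were PBS-washed, trypsinised, pelleted, resuspended in cold PBS and filtered. Flow cytometry used 488 nm excitation, gated on untreated cells, and gave the % FITC-positive cells. Each condition was run in two repeats.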
# [2] = test system: THESCs uterus (immortalized fibroblast) cells; experiment: XTT cell viability assay, THESCs uterus; details: 1 μM, 72 h, 37 °C, triplicates in 96-well plates
# Summary of the method: (§1)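 Cells were grown in DMEM with 10% FCS and penicillin/streptomycin, then seeded at 3×10^3 per well in 96-well plates. After 24 h attachment, the medium was replaced and conjugate or its scrambled-sequence control was added. Plates were incubated 72 h at 37 °C in humidified 5% CO2, and proliferation was read by XTT assay per the kit instructions.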
# [3] = test system: normal uterus human fibroblast cells produced from a patient (Nf08 uterus); experiment: XTT cell viability assay, Nf08 uterus; details: 1 μM, 72 h, 37 °C, triplicates in 96-well plates, Figure S9
# Summary of the method: as §1
# U87MG glioblastoma cells [4] = experiment: Colony formation; details: 1.0 μM for 24 h, colonies counted after 2 weeks, triplicates
# Summary of the method: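 U87MG cells in DMEM with 10% FCS were treated for 24 h with 1.0 μM conjugate or its scrambled-sequence control. Cells were then seeded at 1000 and 500 per well in triplicate six-well plates. After 14 days, colonies were fixed with 2.5% glutaraldehyde for 10 min, stained with 1% methylene blue and counted. Colony numbers were taken from the triplicate plates.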
# miR-155 = miR-155 expression by quantitative RT-PCR after PNA conjugate treatment; details: U87MG cells, 0.5 μM PNA conjugate, 24 h, 37 °C, qRT-PCR in triplicates
# Summary of the method: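 U87MG cells were treated with 0.5 μM conjugate or its scrambled-sequence control for 24 h at 37 °C. Total microRNA was isolated, and cDNA was synthesised from 1 μg RNA. miR-155 was quantified by SYBR Green real-time PCR with miR-155-specific primers, in triplicate.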
# U87MG glioblastoma cells [5] = experiment: XTT cell viability assay, U87MG; details: 1 μM, 72 h, 37 °C, triplicates in 96-well plates
# Summary of the method: as §1
substance,measurement,setting,value
FITC-Ahx-5′-ACCCCTATCACAATTAGCATTAA-3′-dK4 [dK4–PNA–FITC],"cellular uptake by confocal microscopy of stained, fixed cells",U87MG glioblastoma cells [1],negligible uptake
same,"cellular uptake, change in FITC fluorescence by FACS","U87MG cells; 37 °C, complete medium, flow cytometry 488 nm",almost no change in fluorescence
5′-ACCCAATCGTCAGATTCCATATA-3′-C9 (head to tail) [C9–PNA-Scr],effect on viability of THESCs uterus cells,[2],negligible effects
same,effect on viability of Nf08 uterus normal human fibroblast cells,[3],negligible effects
FITC-Ahx-5′-ACCCCTATCACAATTAGCATTAA-3′-C9 (head to tail) [C9–PNA–FITC],cellular localization of FITC-labeled PNA,U87MG glioblastoma cells [1],"predominantly found in lysosomes and, to a lesser extent, in nuclei"
same,"cellular uptake by confocal microscopy of stained, fixed cells",U87MG glioblastoma cells [1],strong punctate green signals
same,cellular uptake at 4 °C (ATP depletion) by FACS,"U87MG cells; 4 °C, versus control at 37 °C, two repeats",clear decrease in cellular uptake
same,cellular uptake with 10 mM NaN3/10 mM 2-deoxy-D-glucose by FACS,"U87MG cells; 37 °C, versus control without inhibitors, two repeats",clear decrease in cellular uptake
5′-ACCCCTATCACAATTAGCATTAA-3′-C9 (head to tail) [C9–PNA],effect on viability of THESCs uterus cells,[2],negligible effects
same,colony formation,U87MG glioblastoma cells [4],substantial decrease in colony formation
same,effect on viability of Nf08 uterus normal human fibroblast cells,[3],negligible effects
same,decrease in miR-155 in comparison to the scrambled control,miR-155,over 80%
same,reduction in cell viability in comparison to the C9–PNA-Scr control,U87MG glioblastoma cells [5],> 80%
